The source made the active and inactive calls. No cut-off for these calls is given here.
What was measured:
[1] = Antitumor activity against rat Lewis-Lymphoma 8 cells allografted in Lewis-Wistar rat assessed as tumor regression at 20 mg/kg, ip administered for 2 weeks measured for 9 to 10 months relative to control; assay type: functional; conditions: route intraperitoneal
Musca domestica [2] = experiment: Toxicity in male house fly assessed as lowest dose required to cause complete sterility administered in sugar; assay type: organism-based; conditions: in vivo, po
W256 [3] = experiment: Antitumor activity against rat Walker 256 cells intramuscularly allografted in rat assessed as tumor growth inhibition at 3 mg/kg, qd administered for 5 days relative to control; assay type: functional; conditions: W256, im, 120 h, route intramuscular, read-out: TGI
Summary of the method: (§1)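 Walker 256 carcinoma grown as a solid tumour in rats, with one injection daily for 5 days. Response is given as T/C %, the treated-group measure over the untreated-control tumour measure; a smaller value means more activity. Host toxicity is the mean net weight change of treated minus control animals, in grams.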

Rattus norvegicus [4] = experiment: Toxicity in rat allografted with rat Walker 256 cells intramuscularly assessed as change in body weight at 3 mg/kg, qd administered for 5 days; assay type: organism-based; set-up: dose 3 mg/kg, route intramuscular; conditions: in vivo, im, 120 h
Summary of the method: (§2)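 Walker 256 carcinoma solid-tumour system in rats (parent line, or the line resistant to cytoxan). Dosing was one injection per day for 5 days. Toxicity was taken as the average net body-weight change of the treated group minus the average net weight change of the untreated tumour-bearing controls, in grams.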

W256 [5] = experiment: Antitumor activity against rat Walker 256 cells intramuscularly allografted in rat assessed as tumor growth inhibition; assay type: functional; conditions: W256, im
Summary of the method: (§3)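 Dosed once daily for 5 days. Response is tumor progression in treated (T) versus untreated control (C) animals, expressed as T/C percentage. Host weight change is reported as the average net weight change of the test group minus that of the controls, in grams.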

Musca domestica [6] = experiment: Toxicity in male house fly assessed as lowest dose required to cause complete sterility administered in food; assay type: organism-based; conditions: in vivo, po
W256 [7] = experiment: Antitumor activity against rat Walker 256 cells intramuscularly allografted in rat assessed as survival rate at 3 mg/kg, qd administered for 5 days; assay type: functional, organism-based; set-up: dose 3 mg/kg
Summary of the method: (§4)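 Rats bearing Walker 256 carcinoma as a solid tumor; lines 1-8 use a cytoxan-resistant Walker 256 subline. Dosed once daily for 5 days. Treated (T) and untreated control (C) groups are compared, and the response is given as T/C percentage, reflecting increase in survival time. Host weight change is the average weight change of the test group minus that of the controls, in grams.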

[8] = Therapeutic index, ratio of LD50 for rat allografted with rat Walker 256 cells to ED10 for antitumor activity against rat Walker 256 cells intramuscularly allografted in rat; assay type: cell-based; conditions: read-out: TI
Summary of the method: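 Therapeutic index is LD50/ED10 in the Walker 256 solid tumour system. ED10 is the dose giving a 10% tumour weight reduction, with values extrapolated from dose-response data.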

[9] = Toxicity in rat allografted with rat Walker 256 cells intramuscularly; assay type: organism-based
L1210 [10] = experiment: In vivo antitumor activity against mouse L1210 cells in prognostic scoring system assessed as survival rate at 3 mg/kg, qd administered for 9 days; assay type: functional, organism-based; set-up: dose 3 mg/kg
Summary of the method: (§5)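 L1210 leukaemia in mice, run as an ascites tumour system. Injections were once daily for 9 or 15 days, or as a single dose. Response is the increase in survival time, given as T/C %, treated over untreated controls; a larger value means more activity. Weight change is the treated-group mean minus the control-group mean, in grams.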

W256 [11] = experiment: Antitumor activity against rat Walker 256 cells intramuscularly allografted in rat assessed as survival rate at 0.78 mg/kg, qd administered for 5 days; assay type: functional, organism-based; set-up: dose 0.78 mg/kg; summary of the method: as §4
W256 [12] = experiment: Antitumor activity against rat Walker 256 cells intramuscularly allografted in rat assessed as survival rate at 3.12 mg/kg, qd administered for 5 days; assay type: functional, organism-based; set-up: dose 3.12 mg/kg; summary of the method: as §4
L1210 [13] = experiment: In vivo antitumor activity against mouse L1210 cells in prognostic scoring system assessed as survival rate at 5 mg/kg, qd administered for 9 days; assay type: functional, organism-based; set-up: dose 5 mg/kg; summary of the method: as §5
L1210 [14] = experiment: In vivo antitumor activity against mouse L1210 cells in prognostic scoring system assessed as survival rate at 1 mg/kg, qd administered for 9 days; assay type: functional, organism-based; set-up: dose 1 mg/kg; summary of the method: as §5
L1210 [15] = experiment: In vivo antitumor activity against mouse L1210 cells in prognostic scoring system assessed as survival rate at 1.8 mg/kg, qd administered for 9 days; assay type: functional, organism-based; set-up: dose 1.8 mg/kg; summary of the method: as §5
Rattus norvegicus [16] = experiment: Toxicity in rat allografted with rat Walker 256 cells intramuscularly assessed as change in body weight at 1.56 mg/kg, qd administered for 5 days; assay type: organism-based; set-up: dose 1.56 mg/kg, route intramuscular; conditions: in vivo, im, 120 h; summary of the method: as §2
W256 [17] = experiment: Antitumor activity against rat Walker 256 cells intramuscularly allografted in rat assessed as tumor growth inhibition at 0.78 mg/kg, qd administered for 5 days relative to control; assay type: functional; conditions: W256, im, 120 h, route intramuscular, read-out: TGI; summary of the method: as §3
Rattus norvegicus [18] = experiment: Toxicity in rat allografted with rat Walker 256 cells intramuscularly assessed as change in body weight at 6.25 mg/kg, qd administered for 5 days; assay type: organism-based; set-up: dose 6.25 mg/kg, route intramuscular; conditions: in vivo, im, 120 h; summary of the method: as §2
W256 [19] = experiment: Antitumor activity against rat Walker 256 cells intramuscularly allografted in rat assessed as survival rate at 1.56 mg/kg, qd administered for 5 days; assay type: functional, organism-based; set-up: dose 1.56 mg/kg; summary of the method: as §4
W256 [20] = experiment: Antitumor activity against rat Walker 256 cells intramuscularly allografted in rat assessed as tumor growth inhibition at 6.25 mg/kg, qd administered for 5 days relative to control; assay type: functional; conditions: W256, im, 120 h, route intramuscular, read-out: TGI; summary of the method: as §1
Rattus norvegicus [21] = experiment: Toxicity in rat allografted with rat Walker 256 cells intramuscularly assessed as change in body weight at 3.12 mg/kg, qd administered for 5 days; assay type: organism-based; set-up: dose 3.12 mg/kg, route intramuscular; conditions: in vivo, im, 120 h; summary of the method: as §2
W256 [22] = experiment: Antitumor activity against rat Walker 256 cells intramuscularly allografted in rat assessed as tumor growth inhibition at 1.56 mg/kg, qd administered for 5 days relative to control; assay type: functional; conditions: W256, im, 120 h, route intramuscular, read-out: TGI; summary of the method: as §3
W256 [23] = experiment: Antitumor activity against rat Walker 256 cells intramuscularly allografted in rat assessed as tumor growth inhibition at 3.12 mg/kg, qd administered for 5 days relative to control; assay type: functional; conditions: W256, im, 120 h, route intramuscular, read-out: TGI; summary of the method: as §1
L1210 [24] = experiment: In vivo antitumor activity against mouse L1210 cells in prognostic scoring system assessed as tumor growth inhibition at 3 mg/kg, qd administered for 9 days relative to control; assay type: functional; conditions: L1210, 216 h, read-out: TGI
W256 [25] = experiment: Antitumor activity against rat Walker 256 cells intramuscularly allografted in rat assessed as survival rate at 6.25 mg/kg, qd administered for 5 days; assay type: functional, organism-based; set-up: dose 6.25 mg/kg; summary of the method: as §4
Rattus norvegicus [26] = experiment: Toxicity in rat allografted with rat Walker 256 cells intramuscularly assessed as change in body weight at 0.78 mg/kg, qd administered for 5 days; assay type: organism-based; set-up: dose 0.78 mg/kg, route intramuscular; conditions: in vivo, im, 120 h; summary of the method: as §2
W256 [27] = experiment: Antitumor activity against rat Walker 256 cells intramuscularly allografted in rat assessed as survival rate at 0.4 mg/kg, qd administered for 5 days; assay type: functional, organism-based; set-up: dose 0.4 mg/kg; summary of the method: as §4
L1210 [28] = experiment: In vivo antitumor activity against mouse L1210 cells in prognostic scoring system assessed as survival rate at 2.5 mg/kg, qd administered for 15 days; assay type: functional, organism-based; set-up: dose 2.5 mg/kg; summary of the method: as §5
Rattus norvegicus [29] = experiment: Toxicity in rat allografted with rat Walker 256 cells intramuscularly assessed as change in body weight at 0.4 mg/kg, qd administered for 5 days; assay type: organism-based; set-up: dose 0.4 mg/kg, route intramuscular; conditions: in vivo, im, 120 h; summary of the method: as §2
W256 [30] = experiment: Antitumor activity against rat Walker 256 cells intramuscularly allografted in rat assessed as tumor growth inhibition at 0.4 mg/kg, qd administered for 5 days relative to control; assay type: functional; conditions: W256, im, 120 h, route intramuscular, read-out: TGI; summary of the method: as §3

`C=CCN(CC=C)C(CN1CC1)C(N)=O` (stereo not given) gave an Activity [1] of 100%.

Work on `C=CCN(CC=C)P(=S)(N1CC1C)N1CC1C` (stereo not given) yielded an Activity (Musca domestica [2]) of 1%, an inhibition in vivo at 3 mg/kg (W256 [3]) of 14% and an Activity (Rattus norvegicus [4]) of -7 g. For the same compound, the ED10 (W256 [5]) was 0.7 mg/kg, the Activity (Musca domestica [6]) was 1% and the Activity (W256 [7]) was “Active”. The selectivity ratio [8] was 10 and the LD50 [9] was 7 mg/kg.

With `C=CCN(CC=C)P(=O)(N1CC1C)N1CC1C` (stereo not given) the Activity (L1210 [10]) was “Active”, the Activity (Musca domestica [2]) was 0.5% and the Activity (W256 [11]) was “Active”. For the same compound, the ED10 (W256 [5]) was 3.5 mg/kg, the Activity (W256 [12]) was “Active” and the Activity (L1210 [13]) was “Active”. For the same compound, the Activity (L1210 [14]) was “Active”, the Activity (Musca domestica [6]) was 0.25% and the Activity (L1210 [15]) was “Active”. It also gave an Activity (Rattus norvegicus [16]) of -22 g, an inhibition in vivo at 0.78 mg/kg (W256 [17]) of 24% and a selectivity ratio [8] of 9. For the same compound, the Activity (Rattus norvegicus [18]) was -28 g, the Activity (W256 [19]) was “Active” and the inhibition in vivo at 6.25 mg/kg (W256 [20]) was 3%. For the same compound, the Activity (Rattus norvegicus [21]) was -15 g, the LD50 [9] was 22 mg/kg and the inhibition in vivo at 1.56 mg/kg (W256 [22]) was 5%. For the same compound, the inhibition in vivo at 3.12 mg/kg (W256 [23]) was 0%, the inhibition in vivo at 3 mg/kg (L1210 [24]) was 172% and the Activity (W256 [25]) was “Active”. For the same compound, the Activity (Rattus norvegicus [26]) was -8 g.

In the case of `C=CCN(CC=C)P(=S)(N1CC1)N1CC1C` (stereo not given), the Activity (Musca domestica [2]) was 0.5%, the Activity (W256 [27]) was “Active” and the ED10 (W256 [5]) was 0.4 mg/kg. The Activity (Musca domestica [6]) was 0.25%, the Activity (L1210 [28]) was “Active” and the Activity (Rattus norvegicus [29]) was -4 g. For the same compound, the selectivity ratio [8] was 10, the inhibition in vivo at 0.4 mg/kg (W256 [30]) was 77% and the LD50 [9] was 4 mg/kg.

Reference: ChEMBL document CHEMBL3272018, “Synthesis of aziridinylallylaminophosphine oxides and sulfides as potential adjuvant cancer chemotherapeutic agents” (J Med Chem, 1976)
